5HT1a ag = 5-HT1a (human) receptor agonism; 65,000 tested, 0.56% active; CHO 5-HT1a Ga15 NFAT-bla reporter, FRET ratio; 0% basal, 100% maximal reference agonist; P08908; activation, % at 10 µM;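 active = activation above the screen-wide mean activation plus 3 SD, cut at about 19% in these data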
5HT1a antag = antagonists of human 5-HT1a serotonin receptor; P08908; CHO 5-HT1a Ga15 NFAT-bla reporter, antagonist mode; inhibition, % at 10 µM; 62,000 tested, 0.68% active; AID 612;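 active = inhibition above the mean of all tested compounds plus 3 SD, cut at about 43% in these data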;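 also: receptor stimulated by 5-CT agonist at 100 nM near EC80; beta-lactamase reporter measured by ratiometric fluorescence of a cleavable substrate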
S1P1 ag pot = S1P1 (human) agonism or agonism potentiation | activation, % at 9.5 µM | S1P1 CRE-bla cells, forskolin, beta-lactamase FRET, potentiator mode; S1P1 agonist co-added at EC20, 2 nM; 100% = saturating reference agonist, 0% = basal | 56,000 tested, 0.57% active | AID 449;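 active = activation above a cutoff set at the mean activation of all tested compounds plus 3 SD, cut at about 54% in these data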;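 also: forskolin at 4 µM as EC80 and the EC20 agonist is SEW2871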
S1P3 agonist = activates the human S1P3 receptor | Q99500 | S1P3 NFAT-BLA reporter cells, agonism, FRET ratio; relative to 1 µM S1P, basal subtracted | activation, % at 4.5 µM | 60,000 tested, 0.1% active;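 active = activation above the screen-wide mean plus 3 SD, cut at about 4.5% in these data, passing the limit was not always enough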
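Assay system: CHO cells stably expressing human S1P3, Gα16 and NFAT-β-lactamase reporter. Timing: overnight plating, 4 h compound 37 °C, 2 h substrate RT. Signal: β-lactamase FRET emission ratio 460/535 nm. Measure: percent activation versus median 1 µM S1P response, basal-subtracted, per plate. Repeats: primary screen single test, confirmation screen in triplicate.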
HTR1E antagonist = blocks the human 5-HT1E serotonin receptor | inhibition, % at 6 µM | CHO 5-HT1E Ga15 NFAT-bla reporter, FRET, antagonist | 65,000 tested, 0.99% active | P28566;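 active = inhibition above a set limit, the mean inhibition across every tested compound plus 3 SD, cut at about 29% in these data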;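 also: signal is the 460 over 535 nm emission ratio of beta-lactamase substrate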
Target sequence (P28566 whole entry, looked up): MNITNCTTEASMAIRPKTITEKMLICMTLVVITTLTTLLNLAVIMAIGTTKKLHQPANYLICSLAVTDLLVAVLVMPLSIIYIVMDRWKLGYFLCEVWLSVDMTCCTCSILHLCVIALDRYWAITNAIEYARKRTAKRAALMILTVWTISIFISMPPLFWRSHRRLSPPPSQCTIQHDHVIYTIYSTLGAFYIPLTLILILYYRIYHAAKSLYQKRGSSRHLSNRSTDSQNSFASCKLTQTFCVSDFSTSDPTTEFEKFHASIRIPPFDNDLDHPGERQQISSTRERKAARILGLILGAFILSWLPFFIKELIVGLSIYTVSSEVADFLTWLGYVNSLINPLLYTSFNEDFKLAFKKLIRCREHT
5HT1E ag = agonists of human 5-HT1E serotonin receptor. activation, % at 6 µM. CHO 5-HT1E Ga15 NFAT-bla reporter, FRET; 0% DMSO wells, 100% control agonist wells. 65,000 tested, 0.69% active;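 active = activation above a set limit, the screen-wide mean activation plus 3 SD, cut at about 8.5% in these data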
Of the large screens only hits and unclear results are named; the others gave an inactive call. Rows were chosen to be rich in hits. Some 3% of all compounds tested hit in one or more screens of this group.

CC(=O)Nc1cccc(-c2nc3ccc(NC(C)=O)cc3[nH]2)c1	none
CC1(C)CC2(CCO1)N1CC3(C)CN2CC(C)(C1)C3O (configuration not stated)	none
CCN(CC)c1nc(Nc2ccc(Cl)cc2)nc(OCC#N)n1	HTR1E antagonist 33.0
COc1ccc(N(CC(=O)NC2CCCC2)C(=O)Cn2nnc(-c3ccc(C)cc3)n2)cc1OC	5HT1E ag 54
CCS(=O)(=O)N1CCCC(C(=O)NCCCN2CCCC2=O)C1 (configuration not stated)	none
C=C(C)c1cccc(C(C)(C)NC(=O)Nc2ccc3[nH]c(=O)[nH]c3c2)c1	none
Cc1cc(NC(=O)CCCSc2nc(-c3ccco3)cc(C(F)(F)F)n2)no1	none (no result: S1P1 ag pot)
CC(C)c1cc(Nc2cccc(O)c2)cc(C(C)C)c1O	none
O=C(Nc1ccon1)c1csc2c1CCCC2	5HT1E ag 8.9
Cc1cc(=O)oc2cc3c(cc12)OCCO3	none
CNC(=O)c1ccc(-c2sc3nc(N4CCOCC4)c4c(c3c2N)CCCC4)o1	HTR1E antagonist 32.0 (no result: S1P1 ag pot)
COCCn1c(C)cc(C(=O)CSc2nc3ccccc3o2)c1C	S1P1 ag pot 66.0
COc1ccc(C(=O)COC(=O)CCN=C2NS(=O)(=O)c3ccccc32)cc1OC	5HT1E ag 20
COc1cc(C(=O)Nc2nc3ccccc3[nH]2)cc(OC)c1OC	none
CCCCC(CC)C(=O)NCCCN1CCN(CCCNC(=O)C(CC)CCCC)CC1 (configuration not stated)	none (no result: S1P1 ag pot)
FC(F)(F)c1cccnc1N1CCN(c2ncnc3nc[nH]c23)CC1	none
Cc1nn(-c2nc3ccccc3s2)c(N)c1-c1ccccc1	S1P1 ag pot 95.3
CCc1ccc2[nH]c(=O)c(C(c3nnnn3CCOC)N3CCN(c4ccccc4)CC3)cc2c1 (configuration not stated)	none
O=C(O)C1CCCN1S(=O)(=O)c1ccc(Cl)c(Cl)c1 (configuration not stated)	5HT1E ag 44 (no result: S1P1 ag pot)
CCCC(=O)c1ccc(N2CCN(C(=O)c3ccccc3Br)CC2)c(F)c1	S1P1 ag pot 97.5
Cc1cc(C)n(-c2nncn2/N=C/c2ccccc2F)n1	5HT1a antag 54.7
COC(=O)c1[nH]c2ccc(C)cc2c1NC(=O)CN1CCCCC1C (configuration not stated)	none
CC(=O)NCCN=Cc1sc2ccccc2c1O	5HT1a ag 49 (no result: S1P1 ag pot, S1P3 agonist)
CCOc1cccc(N2C(=O)CC(NCc3ccc(S(N)(=O)=O)cc3)C2=O)c1 (configuration not stated)	none
O=C(NCCCn1ccnc1)c1ccco1	5HT1a ag 20
CSc1nc2[nH]c3c(c2c2nncn12)CC(C)(C)OC3	none (no result: 5HT1a antag)
Cc1nc(NCc2ccco2)c2c3c(sc2n1)CCC3	5HT1a antag 54
Clc1ccccc1-c1nnc2sc(-c3ccncc3)nn12	none
CCC(Oc1ccccc1)C(=O)N1CCN(c2ccccn2)CC1 (configuration not stated)	none (no result: S1P1 ag pot)
O=C(NCc1ccco1)c1cccc2ccccc12	none
CCOC(=O)c1cc2ccc(OC(=O)c3ccco3)cc2oc1=O	5HT1a ag 296, S1P3 agonist 28, 5HT1E ag 81
COC(=O)Cn1c(CN2CCOCC2)nc2c1c(=O)[nH]c(=O)n2C	none
Cc1ccc(Cl)cc1N1CCN(S(=O)(=O)c2cnc[nH]2)CC1	none
CCCCOc1ccc(S(=O)(=O)Nc2cccnc2)cc1	S1P1 ag pot 85
CC(C)c1nnc(NC(=O)CCS(=O)(=O)c2nc(-c3cccs3)cc(C(F)(F)F)n2)s1	none
N#Cc1cnn(-c2ccccc2)c1N	none (no result: S1P1 ag pot, S1P3 agonist)
COc1ccccc1-c1cc(C(F)(F)F)nc(S(=O)(=O)CCCC(=O)NC(C)C)n1	HTR1E antagonist 48
CC(C)C[C@H](N)c1nnc(S(=O)(=O)Cc2cccc(F)c2)o1	5HT1a antag 58
CC(C)c1ccc(OCc2nc(-c3ccccn3)no2)c(Br)c1	S1P1 ag pot 85.5
Cn1c(-c2ccccc2)cc2c3no[n+]([O-])c3ccc21	5HT1a antag 44, HTR1E antagonist 34
CCOC(=O)c1ccc(N=c2sc(C(=O)OC)cc(=O)n2C2CC2)cc1	none
Cc1nc(NCCCn2ccnc2)c2oc3ccccc3c2n1	HTR1E antagonist 32
COCCn1c(N)c(C(=O)OCc2ccccc2)c2nc3ccccc3nc21	none
Nc1c(C(=O)NCCN2CCOCC2)c2nc3ccccc3nc2n1-c1ccc2c(c1)OCO2	none
CCc1nnc(NC(=O)CSc2nnc(CNc3ccc(Cl)cc3)o2)s1	none
CN(C)c1ccc(C2N(c3cccc(Cl)c3)C(=O)C3CCCN32)cc1 (configuration not stated)	none
CCc1cc(-c2[nH]ncc2-c2ccc3c(c2)OCO3)c(O)cc1O	S1P1 ag pot 69.2
COc1ccccc1C(=O)NCCN1CCN(C(=O)c2ccccc2OC)CC1	none
FC(F)(F)c1cccc(N2CCN(Cc3cccnc3)CC2)c1	none
COc1ccc(CNc2oc(COc3ccccc3)nc2C#N)cc1	none (no result: S1P1 ag pot, S1P3 agonist)
CCc1nc(N)c(C#N)c(-c2ccncc2)c1C	none
CC(NC(=O)OC1CCCCC1)N1C(=O)C2C3C=CC(C3)C2C1=O (configuration not stated)	none
O=C(Cn1c(C(=O)N2CCc3ccccc3C2)cc2sccc21)c1ccccc1	5HT1a antag 43.5
Cc1nn(Cc2ccc(Cl)c(Cl)c2)c(C)c1NC(=O)c1cc(-c2ccco2)on1	S1P1 ag pot 95.6
CC1=C(C(=O)OCc2ccc3c(c2)OCO3)C(c2ccccc2)NC(=O)N1 (configuration not stated)	S1P1 ag pot 88.1
Cc1ccc2nc3c(cc(C(=O)NCc4ccccc4)c(=N)n3CCCn3ccnc3)c(=O)n2c1	none
O=C(CSc1nnc(-c2c[nH]c3ccccc23)o1)N(Cc1ccccc1)c1ccc(F)cc1	S1P1 ag pot 107
Cc1ccc(-c2nnc3n2N=C(c2ccccc2Br)CS3)cc1	HTR1E antagonist 32
CC1=C(C(=O)OCc2ccc3c(c2)OCO3)C(c2ccc(Cl)cc2)NC(=O)N1 (configuration not stated)	5HT1a antag 50, S1P1 ag pot 113, HTR1E antagonist 43
